Laboratory results from ChEMBL document CHEMBL1124995, “Synthesis and pharmacology of the enantiomers of cis-7-hydroxy-3-methyl-2-(dipropylamino)tetralin” (J Med Chem, 1990).

Key:
Rattus norvegicus [1] = experiment: In vivo effect of 5-HTP accumulation in nonpretreated rat cortex at the dose of 50 umol/kg, sc; format: functional
Summary of the method: (§1)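 Untreated rats given test drug 50 μmol/kg sc 65 min before death, and NSD 1015 (decarboxylase inhibitor) 100 mg/kg ip 30 min before death. DOPA and 5-HTP in limbic, striatal and cortical regions measured by HPLC with electrochemical detection. Values are % of saline controls, mean ± SEM, n = 4. ANOVA with Fisher's test.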

Rattus norvegicus [2] = experiment: In vivo effect of 5-HTP accumulation in nonpretreated rat striatum at the dose of 50 umol/kg, sc; format: functional; summary of the method: as §1
D(2) dopamine receptor [3] = molecular target: T1, D(2) dopamine receptor (Bos taurus, UniProt P20288); experiment: Binding affinity of [3H]spiroperidol to striatal Dopamine receptor D2 binding sites
Summary of the method: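 Calf striatal membranes, 1.5–2 mg/tube. Competition with [3H]spiroperidol (100 μL of 10 nM added to 1 mL) in Tris-HCl buffer with EDTA, NaCl, KCl, CaCl2, MgCl2, pH 7.2, run in triplicate. Incubated 40 min at 37 °C. Nonspecific binding with 1 μM (+)-butaclamol. GF/B filtration, scintillation counting; pIC50 as mean ± SEM.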

Rattus norvegicus [4] = experiment: In vivo effect of 5-HTP accumulation in nonpretreated rat limbic system at the dose of 50 umol/kg, sc; format: functional; summary of the method: as §1
D(2) dopamine receptor [5] = molecular target: T1, D(2) dopamine receptor; experiment: Binding affinity of [3H]NPA to striatal Dopamine receptor D2
Summary of the method: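 Calf striatal membranes (homogenised in Tris salt buffer pH 7.4, preincubated 30 min at 35 °C, washed), 1.5–2 mg/tube. Competition with [3H]NPA (100 μL of 5 nM added to 1 mL) in 50 mM Tris-HCl, 1 mM EDTA, 4 mM MgCl2, 0.01% ascorbic acid, pH 7.2. Incubated 45 min at 25 °C. Nonspecific binding with 1 μM (+)-butaclamol. Filtration, scintillation counting; pIC50 as mean ± SEM.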

Rattus norvegicus [6] = experiment: In vivo effect of DOPA accumulation in nonpretreated rat cortex at the dose of 50 umol/kg, sc ip; format: functional; summary of the method: as §1
Rattus norvegicus [7] = experiment: In vivo effect of DOPA accumulation in nonpretreated rat striatum at the dose of 50 umol/kg, sc ip; format: functional; summary of the method: as §1
Rattus norvegicus [8] = experiment: Effect of locomotor activity in nonpretreated rats at the dose of 50.0uM/Kg, sc; format: functional
Summary of the method: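 Untreated rats given test drug sc 5 min before the session. Photocell motility boxes recorded accumulated counts over 30 min, with gross behaviour observed. Activity expressed as % of saline controls, mean ± SEM. ANOVA with Fisher's test.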

Rattus norvegicus [9] = experiment: Effect of locomotor activity in reserpine pretreated rats at the dose of 50.0uM/Kg, sc ip after count of 30 minute; format: functional
Summary of the method: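 Rats given reserpine 5 mg/kg sc 18 h beforehand, then test drug sc immediately before the session. Photocell motility counts accumulated over 30 min, mean ± SEM, n = 3-4. In one arm haloperidol 0.3 mg/kg sc was given 30 min before drug. ANOVA with Fisher's test against controls.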

Rattus norvegicus [10] = experiment: In vivo effect of DOPA accumulation in nonpretreated rat limbic system at the dose of 50 umol/kg, sc ip; format: functional; summary of the method: as §1
Rattus norvegicus [11] = experiment: Effect of locomotor activity in reserpine pretreated rats at the dose of 25.0uM/Kg, sc ip after count of 30 minute; format: functional
Summary of the method: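 Reserpine 5 mg/kg sc given 18 h before; test drug sc immediately before session; haloperidol 0.3 mg/kg sc injected 30 min before test drug. Photocell motility boxes, accumulated counts over 30 min, with gross behaviour observed through mirror; mean ± SEM, n = 3-4; Anova with Fischer's test versus saline controls. Injection volume 5 mL/kg, near-neutral pH.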

T1 sequence (P20288 whole entry): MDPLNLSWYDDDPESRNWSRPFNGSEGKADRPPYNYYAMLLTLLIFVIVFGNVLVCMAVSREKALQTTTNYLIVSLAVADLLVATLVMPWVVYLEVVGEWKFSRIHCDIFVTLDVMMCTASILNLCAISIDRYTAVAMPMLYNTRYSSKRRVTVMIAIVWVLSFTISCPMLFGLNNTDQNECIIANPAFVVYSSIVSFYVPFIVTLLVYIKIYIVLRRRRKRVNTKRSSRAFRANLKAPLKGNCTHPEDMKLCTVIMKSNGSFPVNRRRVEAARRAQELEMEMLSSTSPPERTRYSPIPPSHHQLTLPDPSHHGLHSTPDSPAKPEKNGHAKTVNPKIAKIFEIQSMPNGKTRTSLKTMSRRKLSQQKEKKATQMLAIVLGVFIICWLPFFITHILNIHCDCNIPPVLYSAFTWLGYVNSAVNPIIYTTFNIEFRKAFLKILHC

Structure (SMILES)	Control (Rattus norvegicus [1])	Control (Rattus norvegicus [2])	IC50 (D(2) dopamine receptor [3])	Control (Rattus norvegicus [4])	IC50 (D(2) dopamine receptor [5])	Control (Rattus norvegicus [6])	Control (Rattus norvegicus [7])	Activity (Rattus norvegicus [8])	Activity (Rattus norvegicus [9])	Control (Rattus norvegicus [10])	Activity (Rattus norvegicus [11])
CCCN(CCC)[C@@H]1Cc2cc(O)ccc2C[C@H]1C (racemic)	147%	117%	26.9 µM	136%	1.02 µM	217%	247%	147 µM/kg	331 µM/kg	146%	–
O=C(CCCN1CCC(O)(c2ccc(Cl)cc2)CC1)c1ccc(F)cc1 [HALOPERIDOL]	–	–	–	–	–	–	–	–	–	–	573 counts/30 min
